FGF22 binding: FGF22 (human) thermal shift binding. recombinant FGF22 thermal shift, SYPRO orange fluorescence; percent of sucrose octasulfate shift, DMSO zero. activity (Tm shift, normalised), % at 9.99 µM. hit rate 1.5% among 340,000;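 active = mean Tm shift, scaled 0 neutral to 100 positive control, at about 1.3% or above, every replicate too, limit read from the data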
Target sequence (Q9HCT0 whole entry, looked up): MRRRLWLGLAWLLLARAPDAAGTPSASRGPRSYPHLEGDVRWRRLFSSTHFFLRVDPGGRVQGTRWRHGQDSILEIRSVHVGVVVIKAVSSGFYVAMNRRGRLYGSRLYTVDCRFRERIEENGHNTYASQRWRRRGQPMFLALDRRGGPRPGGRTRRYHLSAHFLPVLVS
rRNA inh HTS: selective bacterial rRNA inhibition in E. coli | E. coli WT GFP vs humanized-ribosome RFP mutants, fluorescence, 24 h; hits give low values; DMSO median 0, no signal -100 | GFP signal change (wild-type ribosome), % (concentration not given with the values) | hit rate 1.6% among 350,000 | AID 720706;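 active = significant combined selectivity score with lowered wild-type GFP, culture density cut under 30%, mutant RFP and density less affected; inactive = any of these conditions unmet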
PGC1a acetyl inh: lowers PGC1a acetylation signal in U2OS cells. AlphaScreen anti-acetyl-lysine; with virally co-expressed GCN5 acetyltransferase. inhibition, % at 15.6 µM. hit rate 0.17% among 350,000. AID 651687;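 active = every replicate shows inhibition of at least 40%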
HIV Env fusion: HIV envelope-mediated fusion inhibition. HeLa-JRFL Env/CEM21 cell fusion, luciferase. inhibition, % at 12.3 µM. hit rate 1.1% among 360,000;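 active = mean replicate inhibition score of at least 50 and every replicate individually at or above 50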
Cneo AK release: causes C. neoformans cell lysis. adenylate kinase release luminescence, 4 h; normalised: neutral wells 0, clomiphene wells 100. lysis activity, % at 15 µM. hit rate 0.2% among 360,000. AID 651654;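 active = mean lysis activity across replicates of at least 80%, whatever share of replicates individually reach that level; inactive = mean lysis activity below 80%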
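Test system: log-phase Cryptococcus neoformans yeast cells. Input: 5 × 10^6 yeast cells/mL. Medium: fresh YPD growth medium. Doses: single dose. Incubation: static 4 h at 37 °C with compound, 1 h detection. Measured by: luminescent adenylate kinase detection reagent. Read-out: signal increase indicating cell lysis. Benchmarks: Clomiphene.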
ERAP1 inh: ERAP1 (human) enzyme inhibition; recombinant ERAP1, Leu-AMC fluorescence, 60 min; hit rate 0.15% among 340,000; Q9NZ08; inhibition, % at 10.7 µM; AID 652197;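 active = mean replicate inhibition of at least 30%, or all replicates individually reaching that 30% level; inactive = mean below 30% and not every replicate reaching it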
A number is an active result; 0 = inactive; - = no result shown; [ ] = remark or other dose. Shown are actives, neighbours in structure and some others; about 3.5% of the full set was active somewhere.

SMILES	FGF22 binding	rRNA inh HTS	PGC1a acetyl inh	HIV Env fusion	Cneo AK release	ERAP1 inh
CCCNc1nc2nc3ccccn3c(=O)c2cc1C(=O)NCCN1CCOCC1	0	0	0	0	0	57.7
CO[C@@H]1CN(C)C(=O)c2ccc(NC(=O)Nc3ccccc3F)cc2OC[C@@H](C)N(Cc2ccccc2C(=O)O)C[C@H]1C	0	0	0	-	0	0
COc1cccc(CNc2ccc3c(c2)ncn3C(C)C)c1OC	0	-21	0	0	0	0
O=C(O)c1ccc(-c2nc(-c3cccc(C(F)(F)F)c3)cs2)cc1	0	0	0	0	-	0
Cc1cc(C)cc(-n2c(C)cc(/C=N\NC(=O)COc3cccc4cccnc34)c2C)c1	0	-21	0	0	0	0
CC1=CC(=O)C2=C(C)CC[C@@H]3[C@H](OC(=O)[C@H]3C)[C@@H]12	0	0	0	67.6	0	0
NCCSSCCN	0	0	0	0	0	0
O=C(NCC[C@H]1CC[C@H](NS(=O)(=O)c2cccc(F)c2)[C@@H](CO)O1)c1cnccn1	0	0	0	0	0	0
O=C(Nc1cc(F)ccc1F)N1CCCCN2[C@H](C1)[C@H](c1ccc(-c3ccncc3)cc1)[C@@H]2CO	0	0	0	-	0	0
COc1ccc(CNCc2cccc(Oc3ccccc3)c2)cc1	0	-25	0	0	0	0
CCOC(=O)C(CC)Sc1nnc2n1C(C)(C)Cc1ccccc1-2 (stereo unspecified)	-	0	0	0	-	0
O=C1OC(c2ccccc2)(c2ccccc2)c2ccsc21	44	0	0	-	0	0
CC(Sc1nnnn1C1CC1)C(=O)N1CC(=O)Nc2ccccc21 (stereo unspecified)	0	0	0	-	0	0
Nc1nn(-c2ccccc2)nc1C(=O)OCc1ccccc1	0	0	72	0	0	0
C[C@H](CO)N1C[C@H](C)[C@@H](CN(C)Cc2ccc(C(F)(F)F)cc2)OCCCC[C@H](C)Oc2ccc(NC(=O)Nc3ccc(C(F)(F)F)cc3)cc2C1=O	0	0	0	0	0	-
COc1ccc(CN2CCC[C@]3(N[C@H](c4ccc(C(F)(F)F)cc4)[C@@H]4C(=O)N(C)C(=O)[C@@H]43)C2=O)cc1	0	0	0	-	0	0
CCOCCCNCC(=O)NC1(C)C2CCC(C2)C1(C)C (stereo unspecified)	-	-	0	0	0	-
CCC(C(=O)Nc1cccc(C(=O)O)c1C)c1ccccc1 (stereo unspecified)	42.9	0	0	0	-	0
Cc1ccc2nc(CSc3nnc4ccccn34)cc(=O)n2c1	43	0	0	0	-	0
C[C@H](CO)N1C[C@H](C)[C@H](CN(C)C(=O)Nc2cc(F)ccc2F)Oc2cc(/C=C/c3ccccc3)ccc2S1(=O)=O	2.0	0	0	0	0	0
CN(C)c1ccc(P(=O)(OCc2ccccc2)C(O)c2ccc(Cl)cc2)cc1 (stereo unspecified)	0	0	0	0	0	0
COc1ccc(NC(=O)Nc2ccc3c(c2)C(=O)N([C@@H](C)CO)C[C@H](C)[C@H](CN(C)Cc2ccncc2)OCCCC[C@H](C)O3)cc1	0	0	0	88.4[16.7 µM]	0	0
C[C@H]1CN([C@@H](C)CO)C(=O)Cc2cc(NC(=O)Cc3cn(C)c4ccccc34)ccc2O[C@H]1CN(C)S(=O)(=O)c1ccccc1	0	0	0	67[16.7 µM]	0	0
CC(C)C(c1nnnn1C1CCCC1)N1CCC(C(N)=O)CC1 (stereo unspecified)	0	0	0	0	-	0
O=C(NC1CCCC1)C(c1ccncc1)N(C(=O)c1csnn1)c1ccc(F)cc1 (stereo unspecified)	0	0	0	0	0	0
SMILES	FGF22 binding	rRNA inh HTS	PGC1a acetyl inh	HIV Env fusion	Cneo AK release	ERAP1 inh
CN(C)c1ccc(P(=O)(OCc2ccccc2)C(O)c2ccccc2)cc1 (stereo unspecified)	0	-20	0	0	-	0
C=C(C)Cn1c(SCC#N)nc2ccccc2c1=O	-	-	0	-	0	-
Cc1ccc(C)c(CSc2nnc(C)c(=O)n2N)c1	0	0	0	0	-	0
NC1=NC(=O)/C(=C/c2cc(Br)c(O)c(Br)c2)S1	2.0	0	-	0	-	0
O=C(CC(c1ccccc1)c1cc(Cl)ccc1O)N1CCCC1 (stereo unspecified)	0	0	0	0	0	0
Cc1ccc(S(=O)(=O)N(C)C[C@@H]2Oc3ccc(NC(=O)C4CCCCC4)cc3C(=O)N([C@H](C)CO)C[C@@H]2C)cc1	0	0	-	0	0	0
Cc1nc(C)n(C(Oc2ccc(Cl)cc2Cl)C(=O)C(C)(C)C)n1 (stereo unspecified)	0	-18	0	0	0	0
COCC(=O)N1C[C@H](C)[C@H](OC)CN(C)C(=O)c2ccc(NC(=O)NC(C)C)cc2OC[C@@H]1C	0	0	0	-	80.2	0
O=c1oc(CCO)cc2ccc(C#Cc3ccsc3)cc12	0	0	0	0	0	0
COc1ccc(-c2nc3ccc(Br)cn3c2Cc2cccc(Cl)c2)cc1OC	0	-27	0	0	0	-
Cc1cc(NC(=O)C(C)SCC(=O)Nc2cc(C(F)(F)F)ccc2N2CCCCC2)no1 (stereo unspecified)	0	0	-	74	0	0
CCOC(=O)C1(CCCc2ccccc2)CCN(C(=O)COC)CC1	0	0	0	0	0	-
C[C@H]1CN([C@@H](C)CO)C(=O)c2cccc(NC(=O)Nc3ccc(C(F)(F)F)cc3)c2O[C@H]1CN(C)Cc1ccc(C(F)(F)F)cc1	0	0	0	0	0	0
Cn1ncc(Br)c1C(=O)NC12CC3CC(CC(C3)C1)C2	0	-30	-	0	-	0
C[C@@H]1CN([C@@H](C)CO)C(=O)c2ccccc2-c2ccccc2CO[C@@H]1CN(C)Cc1cccc(O)c1	0	0	0	0	0	0
CC(=O)Nc1cccc(NC(=O)CSc2n[nH]c(-c3ccccc3)n2)c1	0	-	0	0	0	0
Cc1cc2nc3n(c2cc1C)CC1CC(C(=O)NCc2cccc(Br)c2)N(C)C31 (stereo unspecified)	0	0	-	0	0	0
O=C(NCCc1cccs1)c1ccc(CS(=O)Cc2ccc(Cl)cc2)o1 (stereo unspecified)	0	-24	0	0	0	0
O=c1[nH]c(Cc2ccccc2)nc2scc(-c3ccccc3)c12	-	-	0	-	0	-
CCCCCC(=O)Nc1ccc(-c2nnc3n2CCCCC3)cc1	0	0	0	0	0	0
CO[C@@H]1CN(C)C(=O)c2ccc(NC(C)=O)cc2OC[C@H](C)N(C(=O)Cc2cccnc2)C[C@@H]1C	-	0	0	0	0	0
CC(C)C[C@H](NC(=O)c1nc[nH]c1C(=O)N[C@@H](CC(C)C)C(=O)OCc1ccccc1)C(=O)OCc1ccccc1	0	0	0	71.2	0	0
COc1ccc(-c2cc(C(F)(F)F)nc(SCC(=O)NCc3cccs3)n2)cc1	-	-	0	56	0	-
COc1ccc(CNc2ccc(C)c(C)c2)c(OC)c1OC	0	-20	0	0	-	0
CCN(CC(=O)Nc1cc(Cl)ccc1C)C(=O)COc1ccccc1F	44	0	-	0	-	0
COc1cnc(-c2ccccc2)c(-c2ccccc2)n1	0	-31.9	0	0	0	0
